HUVEC prolif 384 – human endothelial cell proliferation inhibition. HUVEC proliferation, CellTiter-Glo luminescence, 72 h; hits give low values. viability, % at 10 µM (by protocol). 86,000 tested, 1.1% active. AID 648;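 active means viability at or below 30%; inactive means viability above 30%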;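 further: 100% = median luminescence of DMSO-only cell control wells on each plate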
Ecoli tolC – growth inhibitors of E. coli BW25113 tolC mutant; growth inhibition, % at 10 µM (by protocol); 65,000 tested, 2.2% active; OD615;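 active means growth inhibition at or above a cutoff equal to the mean over every tested compound plus 3 SD, cut at about 60% in these data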;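 further: growth measured after 20 h incubation at 37 °C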
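Test system: tolC-deleted E. coli BW25113 | Medium: LB with kanamycin 50 µg/mL | Compound dosing: Single concentration, 10 µM final per compound | Schedule: 37 °C, 20 h exposure | Measured by: OD at 615 nm | Evaluation: Percent growth inhibition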
H69AR inhibit – blocks growth of human H69AR lung tumor cells; 85,000 tested, 6% active; H69AR lung tumor viability, ATP luminescence, 72 h; hits give low values; viability, % at 10 µM;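 active means viability at or below 40%; inactive means viability above 40%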;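 further: multidrug resistant small cell line overexpressing MRP-1 efflux transporter; 100% = mean luminescence of untreated control wells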
E coli WT exp – growth inhibitors of E. coli BW25113 wild type; OD600 absorbance; growth inhibition, % at 100 µM; 98,000 tested, 0.15% active; AID 710;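 active means growth inhibition above about 50% at one test dose, limit read from the data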;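 further: growth measured after 20 h incubation at 37 °C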
Lung fibro prol – blocks proliferation of human lung fibroblasts. LL 47 human lung fibroblast viability, ATP luminescence; hits give low values. viability, % at 10 µM. 85,000 tested, 1.1% active. AID 719;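 active means viability at or below 50% in the single dose screen; inactive means viability above 50%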;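 further: compound exposure lasted 72 h before the ATP readout; 100% = median luminescence of untreated cell-only wells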
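Material: human LL 47 lung fibroblast cells; quantity: 1,150 cells/well; medium: IMEM plus 15% FBS; doses: 0.1% DMSO in all compound wells; timing: overnight attachment after seeding, then 72 h compound exposure at 37 °C; detection: CellTiter-Glo luminescence; measure: % viability of median cell-only signal; controls: cell-only wells, no compound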
Jurkat tox 60K – cytotoxic compounds reducing Jurkat cell viability | 56,000 tested, 1.2% active | Jurkat E6.1 viability, ATP luminescence, 48 h | inhibition, % at 4 µM | AID 463;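 active means inhibition above the mean inhibition of all tested compounds plus 3 SD, cut at about 28% in these data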
* = called active by the depositor; nt = not tested or not shown. Compounds with a hit are over-represented: about 6.4% of the library has one in this group of screens.

SMILES | HUVEC prolif 384 | Ecoli tolC | H69AR inhibit | E coli WT exp | Lung fibro prol | Jurkat tox 60K
N#Cc1cc2c(nc1SCC(=O)Nc1nccs1)CCCCC2 | 84 | -10 | 69 | -5 | 95 | 5
O=C(Nc1ccc(-c2noc(CCc3ccccc3)n2)cc1)c1cccnc1 | 68 | -16 | 5.5* | -6 | 87 | 6
Cc1onc(-c2ccccc2)c1C(=O)Nc1sc2c(c1C#N)CCC2 | 68 | 70* | 16* | -1 | 76 | 49*
CC(C(=O)Nc1ccccc1Sc1ccccc1)N(c1ccccc1)S(C)(=O)=O (stereo not drawn) | nt | nt | nt | -6 | nt | nt
CCC(COC(=O)Nc1cccc(C)c1)NC(=O)OCC(C)C (stereo not drawn) | 94 | 29 | 94 | 5 | 102 | -7
C/C(CC1CC(COCCC(C)C)OC1=O)=N\NC(N)=S (stereo not drawn) | nt | nt | nt | 3 | nt | nt
CCC(=O)N1c2ccccc2NC2=C(C(=O)CCC2)C1c1ccc(N(C)C)cc1 (stereo not drawn) | 90 | -6 | 99 | 1 | 92 | 5
CCn1c(Cn2nnc(-c3ccccc3)n2)nnc1SCC(=O)N1CCOCC1 | 97 | 2 | 96 | 5 | 93 | 3
COc1ccc(C2C(=O)N(C3CCCCC3)CC(=O)N2C2CCCC2)cc1 (stereo not drawn) | 101 | 4 | 50 | 7 | 93 | nt
C=CCn1c(O)c(C2=c3ccccc3=NC2=O)s/c1=N/c1nccs1 | 66 | 12 | 23* | -6 | 42* | 4
COc1ccccc1S(=O)(=O)Cc1ccc(C(=O)N2CCN(c3ccc(C)cc3)C(C)C2)o1 (stereo not drawn) | nt | 17 | nt | -10 | nt | 16
Cc1cc(C)n(-c2nc(NCC3CCCO3)c3c4c(sc3n2)COC(C)(C)C4)n1 (stereo not drawn) | 100 | 51 | 10* | -2 | 95 | -4
COc1ccc(-c2nc(N)nc(C)c2Oc2ccccc2Br)c(O)c1 | 80 | 35 | 23* | 5 | 75 | 11
Cc1[nH]c2ccccc2c1NC(=O)CN1CCN(c2cccc(C(F)(F)F)c2)CC1 | 82 | 75* | 41 | 6 | 96 | 3
O=C(/C=C/c1ccccc1)CC(O)(c1ccccc1)C(F)(F)F (stereo not drawn) | 26* | nt | 2.0* | 8 | 35* | nt
CCOC(=O)C1CCN(Cc2ccc(O)c3ncccc23)CC1 | 80 | -10 | 1.1* | 2 | 79 | 43*
COc1ccc(C2Oc3ccccc3C3=C2C(c2cccs2)n2ncnc2N3)cc1 (stereo not drawn) | 58 | nt | 18* | 2 | 46* | nt
CCN(CCNC(=O)C1CCN(Cc2nc(-c3ccc(Cl)cc3)oc2C)CC1)c1ccccc1 | 3.9* | 7 | 7.3* | 12 | 63 | 7
CC1CCN(CC(=O)N2CC(=O)Nc3ccccc32)CC1 | 100 | nt | 97 | nt | 94 | nt
CC(C)(C)OC(=O)N[C@@H](Cc1ccccc1)c1nnc(S(=O)(=O)Cc2ccccc2)o1 | nt | 3 | nt | 1 | nt | 10
CCCCn1c(NC(=O)c2ccccc2)nc2ccccc21 | 70 | 31 | 14* | 15 | 48* | 4
COc1ccc(-c2ccc(C#N)c(SCC(=O)Nc3sc4c(c3C#N)CCC4)n2)cc1OC | 8.7* | nt | 1.0* | 0 | 68 | nt
Cc1nn(-c2ccccc2)c2c1C1(C(=O)N3c4c(cccc41)C(C)CC3(C)C)C(C#N)=C(N)O2 (stereo not drawn) | 77 | nt | 39* | 3 | 100 | nt
COc1ccc(N2C(=O)C3CCCN3C2=O)cc1 (stereo not drawn) | 108 | nt | 99 | 1 | 103 | nt
O=C(COC(=O)c1cc(S(=O)(=O)N2CCOCC2)ccc1O)NCCc1ccccc1 | 87 | nt | 96 | 3 | 106 | nt
SMILES | HUVEC prolif 384 | Ecoli tolC | H69AR inhibit | E coli WT exp | Lung fibro prol | Jurkat tox 60K
COc1cc(C)c(Cl)cc1S(=O)(=O)NCc1ccncc1 | 75 | 2 | 98 | 4 | 91 | 67*
O=c1[nH]c(CN2CCc3ccccc3C2)nc2ccccc12 | 81 | 6 | 86 | 2 | 83 | 0
Cc1cc(Cl)ccc1OCCCC(=O)NO | 92 | 2 | 3.1* | 21 | 81 | 93*
CCCCCCc1nc2ccccc2c(=O)n1NC(=O)c1c(O)c2cccc3c2n(c1=O)CCC3 | 102 | nt | 25* | -3 | 90 | nt
CCOC(=O)N1CCN(c2c(NCc3cccs3)c(=O)c2=O)CC1 | 70 | -8 | 31* | 3 | 85 | 37*
CC1(C)Cc2c(C#N)c(NCc3ccco3)nc(-c3ccco3)c2CO1 | 50 | 7 | 20* | -11 | 76 | nt
CCn1c(COc2ccc(=O)n(-c3ccccc3)n2)nnc1SCc1ccccc1C | nt | nt | nt | 13 | nt | nt
COc1ccc(CCNC(=O)Cn2nnc(-c3ccccc3F)n2)cc1OC | 101 | nt | 101 | 0 | 97 | nt
COc1ccc(OC)c(NC(=O)c2cc(-c3cc(Cl)ccc3O)n[nH]2)c1 | 45 | 9 | 1.2* | -11 | 50 | 10
CCc1ccc(-c2nc(CN3CCC(C(=O)NCCN(CC)c4ccccc4)CC3)c(C)o2)cc1 | 2.3* | 32 | 1.6* | 12 | 17* | 8
Cc1cc([N+](=O)[O-])nn1Cc1ccccc1F | nt | nt | nt | 11 | nt | nt
CCN(CC)CCCNc1nc(-c2ccccc2)nc2ccccc12 | 79 | nt | 77 | nt | 90 | nt
Cc1ccc(N(CC(O)CON=C2c3ccccc3-c3ccccc32)S(C)(=O)=O)cc1 (stereo not drawn) | 66 | nt | 15* | -7 | 98 | nt
COc1cc(NS(=O)(=O)c2ccc(NC(=O)/C(=C\c3ccccc3OC)NC(=O)c3ccccc3)cc2)nc(OC)n1 | nt | nt | nt | -8 | nt | nt
CCOC(=O)/C=C1\SCC(=O)N1CCOc1cccc(Br)c1 | 89 | 26 | 104 | -14 | 107 | nt
COc1ccc(OC)c(Nc2nc(-c3sc(C)nc3C)cs2)c1 | 58 | 7 | 26* | -14 | 94 | -4
CCOC(=O)Cn1c2ccc(OC)cc2c2nc3ccccc3nc21 | 75 | 12 | 24* | 1 | 80 | 7
O=C(OCc1nnc(-c2ccccc2)o1)c1ccc2c(c1)OCCO2 | 93 | 29 | 91 | -9 | 94 | 1
Cc1cc(C(=O)N2CCN(C(c3ccccc3)c3ccccc3)CC2)on1 | 108 | 40 | 91 | -10 | 99 | 2
O=C(OCC(=O)N1CCN(c2ccccc2)CC1)c1ccco1 | 109 | -2 | 29* | -1 | 94 | -1
CC(C)(C)NC(=O)c1ccc(Sc2ccccc2)c([N+](=O)[O-])c1 | nt | nt | nt | 2 | nt | nt
O=C(OCC(=O)N1CCN(C(=O)c2ccco2)CC1)c1cc(-c2cccc(Br)c2)nc2ccccc12 | 67 | nt | 69 | -8 | 107 | nt
Cc1cc(C)n(-c2nc3ccccc3nc2N2CCCC2)n1 | 105 | nt | 80 | -1 | 98 | nt
CCCc1nc2sc3c(SCC(=O)NCc4ccco4)ncnc3c2c2c1CCC2 | 58 | 24 | 8.6* | -18 | 95 | nt
COc1ccc(C)cc1NC(=O)CN1C(=O)c2cccc3cccc1c23 | 47 | nt | 28* | 6 | 55 | nt
CC(C)SC1=NC(C)(C)C=C(/C=C/c2ccc(Cl)cc2Cl)N1 | 26* | nt | 34* | 2 | 82 | nt
O=c1c2[nH]c3ccc(F)cc3c2ncn1CCCN1CCOCC1 | 92 | -24 | 83 | -3 | 100 | -4
CCOc1cc2nc(-c3ccc(OC)c(OC)c3)nc(NCCCN3CCOCC3)c2cc1OC | 58 | nt | 18* | 2 | 82 | nt
CCn1ncc(C2=NOC(C(=O)NCc3ccccc3)C2)c1C (stereo not drawn) | 50 | -10 | 26* | 3 | 49* | 93*

Compound activity as filed in PubChem BioAssay.
